Assay results taken from ChEMBL document CHEMBL3585299, “Design and synthesis of novel ROR inverse agonists with a dibenzosilole scaffold as a hydrophobic core structure” (Bioorg Med Chem, 2015).

What was measured:
Assay type in all cases: cell-based
[1] = biological target: T1, Nuclear receptor ROR-beta (Homo sapiens, UniProt Q92753); experiment: Inverse agonist activity at human ROR-beta1 transfected in HEK293 cells after 16 hrs by luciferase reporter gene assay
T1 sequence (Q92753 whole entry): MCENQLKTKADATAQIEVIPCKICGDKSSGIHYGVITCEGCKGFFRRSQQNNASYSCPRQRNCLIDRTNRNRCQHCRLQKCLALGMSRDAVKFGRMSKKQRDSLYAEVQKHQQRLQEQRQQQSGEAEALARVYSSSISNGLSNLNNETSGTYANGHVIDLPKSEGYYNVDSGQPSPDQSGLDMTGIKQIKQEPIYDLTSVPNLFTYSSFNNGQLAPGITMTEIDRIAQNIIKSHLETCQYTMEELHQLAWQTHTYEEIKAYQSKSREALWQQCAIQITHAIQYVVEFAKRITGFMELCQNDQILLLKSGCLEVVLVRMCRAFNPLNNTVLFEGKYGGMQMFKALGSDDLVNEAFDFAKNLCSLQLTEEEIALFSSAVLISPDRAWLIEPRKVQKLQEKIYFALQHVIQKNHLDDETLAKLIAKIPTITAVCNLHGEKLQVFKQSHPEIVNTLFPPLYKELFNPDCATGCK

[2] = biological target: T2, Nuclear receptor ROR-alpha (Homo sapiens, UniProt P35398); experiment: Inverse agonist activity at human ROR-alpha1 transfected in HEK293 cells after 16 hrs by luciferase reporter gene assay
T2 sequence (P35398 whole entry): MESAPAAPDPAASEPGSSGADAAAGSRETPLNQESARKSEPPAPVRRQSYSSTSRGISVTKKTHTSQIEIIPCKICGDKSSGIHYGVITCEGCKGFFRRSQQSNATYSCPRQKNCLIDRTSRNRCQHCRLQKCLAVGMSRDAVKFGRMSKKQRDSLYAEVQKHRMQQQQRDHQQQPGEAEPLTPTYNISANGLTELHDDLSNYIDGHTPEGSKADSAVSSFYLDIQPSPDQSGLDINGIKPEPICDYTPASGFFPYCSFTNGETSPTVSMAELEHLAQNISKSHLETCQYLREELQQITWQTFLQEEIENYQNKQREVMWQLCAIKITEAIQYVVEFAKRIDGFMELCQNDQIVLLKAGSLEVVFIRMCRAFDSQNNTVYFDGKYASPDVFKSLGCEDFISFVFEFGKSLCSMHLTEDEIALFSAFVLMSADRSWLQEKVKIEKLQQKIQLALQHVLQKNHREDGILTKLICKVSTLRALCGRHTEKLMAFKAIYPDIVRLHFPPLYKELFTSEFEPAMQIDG

[3] = biological target: T3, Nuclear receptor ROR-gamma (Homo sapiens, UniProt P51449); experiment: Inverse agonist activity at human ROR-gamma1 transfected in HEK293 cells after 16 hrs by luciferase reporter gene assay
T3 sequence (P51449 whole entry): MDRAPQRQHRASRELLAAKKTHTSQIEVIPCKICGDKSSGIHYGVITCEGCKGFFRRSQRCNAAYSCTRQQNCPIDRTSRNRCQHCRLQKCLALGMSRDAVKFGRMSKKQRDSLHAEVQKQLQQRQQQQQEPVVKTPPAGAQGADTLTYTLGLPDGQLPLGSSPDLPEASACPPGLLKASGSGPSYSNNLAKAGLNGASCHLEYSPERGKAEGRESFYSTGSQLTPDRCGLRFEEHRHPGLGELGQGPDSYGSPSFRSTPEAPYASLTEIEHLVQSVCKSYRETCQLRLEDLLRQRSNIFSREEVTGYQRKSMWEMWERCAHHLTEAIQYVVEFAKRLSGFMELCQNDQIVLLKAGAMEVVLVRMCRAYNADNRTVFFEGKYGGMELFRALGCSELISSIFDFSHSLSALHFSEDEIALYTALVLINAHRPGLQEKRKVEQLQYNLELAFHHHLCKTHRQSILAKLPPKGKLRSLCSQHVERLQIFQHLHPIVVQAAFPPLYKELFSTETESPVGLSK

[4] = biological target: T4, Nuclear receptor ROR-gamma (Homo sapiens) (UniProt P51449); experiment: Inverse agonist activity at human ROR-gamma1 transfected in HEK293 cells at 10 uM after 16 hrs by luciferase reporter gene assay relative to control
T4 sequence (whole entry): T3 sequence (P51449 whole entry)
Outline: (§1)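 HEK293 cells grown in DMEM with 5% FBS plus penicillin/streptomycin, 37 °C, 5% CO2, seeded at 20% confluence 24 h before transfection. Calcium phosphate cotransfection per well: 150 ng receptor expression plasmid, 500 ng luciferase reporter, 10 ng β-galactosidase vector. After 8 h, compound at 10 µM or DMSO for 16 h. Luciferase normalized to β-galactosidase, inhibition expressed as percent of control, transfections in triplicate.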

[5] = biological target: T5, Nuclear receptor ROR-beta (Homo sapiens) (UniProt Q92753); experiment: Inverse agonist activity at human ROR-beta1 transfected in HEK293 cells at 10 uM after 16 hrs by luciferase reporter gene assay relative to control; outline: as §1
T5 sequence (whole entry): T1 sequence (Q92753 whole entry)

Structure (SMILES) | IC50 [1] [µM] | IC50 [2] [µM] | IC50 [3] [µM] | inhibition [4] [%] | inhibition [5] [%]
CCCCn1c(=O)c2ccccc2c2cc(C(O)(C(F)(F)F)C(F)(F)F)ccc21 | 5.7 | 7.2 | 4.7 | – | –
CCCC[Si]1(CCCC)c2ccccc2-c2cc(C(C)=O)ccc21 | – | – | – | < 5 | < 5
CCCCn1c(=O)c2ccccc2c2cc(CC)ccc21 | – | – | – | 37 | 29
CCCC[Si]1(CCCC)c2ccccc2-c2cc(C(C)O)ccc21 (stereo unspecified) | – | – | – | < 5 | < 5
CCCC[Si]1(CCCC)c2ccccc2-c2ccccc21 | – | – | – | 13 | < 5
C[Si]1(C)c2ccccc2-c2cc(C(O)(C(F)(F)F)C(F)(F)F)ccc21 | – | – | – | – | 40
CCCC[Si]1(CCCC)c2ccccc2-c2cc(CC)ccc21 | – | – | – | 18 | < 5
CC[Si]1(CC)c2ccccc2-c2cc(C(O)(C(F)(F)F)C(F)(F)F)ccc21 | – | – | 4.2 | – | 28
